Measured values: ChEMBL document CHEMBL4689842, “EUbOPEN Chemogenomics Library wave 1” (2021)
Several values for one entry are separate records, joined by “and”; a condition that tells them apart may be missing. Equal values may be shown once.

Tested on: Fibroblast
Assay: Multiplex assay against human fibroblast
Type: toxicity, cell-based
In short: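 At seeding, live cells were stained with Hoechst33342, BioTracker Green Microtubule Cytoskeleton Dye, MitoTracker Red and Annexin V Alexa Fluor 680. After compound addition they were imaged on a CQ1 microscope at 37°C and 5% CO2, and CellPathfinder machine-learning gating sorted them into Hoechst high-intensity objects or normal cells, with normal cells further split into healthy, pyknosed or fragmented nuclei and pyknosed cells into mitotic or apoptotic. Tubulin, mitochondrial-mass and membrane-permeability phenotypes are given as per cents of cells with healthy nuclei.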

[1] = 12 h, 1 µM, compound concentration 1 uM, replicate 1
[2] = 12 h, 1 µM, compound concentration 1 uM, replicate 2
[3] = 12 h, 10 µM, compound concentration 10 uM, replicate 1
[4] = 12 h, 10 µM, compound concentration 10 uM, replicate 2
[5] = 24 h, 1 µM, compound concentration 1 uM, replicate 1
[6] = 24 h, 1 µM, compound concentration 1 uM, replicate 2
[7] = 24 h, 10 µM, compound concentration 10 uM, replicate 1
[8] = 24 h, 10 µM, compound concentration 10 uM, replicate 2
[9] = 48 h, 1 µM, compound concentration 1 uM, replicate 1
[10] = 48 h, 1 µM, compound concentration 1 uM, replicate 2
[11] = 48 h, 10 µM, compound concentration 10 uM, replicate 1
[12] = 48 h, 10 µM, compound concentration 10 uM, replicate 2

Cc1ccc2c(c1)c1c(n2CCc2ccc(C)nc2)CCN(C)C1 [LATREPIRDINE]
Population Apoptotic (%) [1]: 60% | Population Fragmented Nuclei (%) [1]: 26% | Population Healthy Nuclei (%) [1]: 55% | Population Hoechst High Intensity Objects (%) [1]: 15% | Population Membrane Permeable-Phenotype (%) [1]: 18% | Population Mitochondria Different-Phenotype (%) [1]: 18% | Population Mitotic Cells (%) [1]: 40% | Population Normal (%) [1]: 84% | Population Pyknosed Nuclei (%) [1]: 18% | Population Tubulin-Different-Phenotype (%) [1]: 59% | Total Cell Count [1]: 127 | Population Apoptotic (%) [2]: 100% | Population Fragmented Nuclei (%) [2]: 27% | Population Healthy Nuclei (%) [2]: 67% | Population Hoechst High Intensity Objects (%) [2]: 16% | Population Membrane Permeable-Phenotype (%) [2]: 5% | Population Mitochondria Different-Phenotype (%) [2]: 27% | Population Mitotic Cells (%) [2]: 0% | Population Normal (%) [2]: 83% | Population Pyknosed Nuclei (%) [2]: 4% | Population Tubulin-Different-Phenotype (%) [2]: 27% | Total Cell Count [2]: 61 | Population Apoptotic (%) [3]: 55% | Population Fragmented Nuclei (%) [3]: 29% | Population Healthy Nuclei (%) [3]: 47% | Population Hoechst High Intensity Objects (%) [3]: 15% | Population Membrane Permeable-Phenotype (%) [3]: 3% | Population Mitochondria Different-Phenotype (%) [3]: 30% | Population Mitotic Cells (%) [3]: 44% | Population Normal (%) [3]: 84% | Population Pyknosed Nuclei (%) [3]: 23% | Population Tubulin-Different-Phenotype (%) [3]: 88% | Total Cell Count [3]: 148 | Population Apoptotic (%) [4]: 88% | Population Fragmented Nuclei (%) [4]: 7% | Population Healthy Nuclei (%) [4]: 65% | Population Hoechst High Intensity Objects (%) [4]: 8% | Population Membrane Permeable-Phenotype (%) [4]: 42% | Population Mitochondria Different-Phenotype (%) [4]: 100% | Population Mitotic Cells (%) [4]: 11% | Population Normal (%) [4]: 91% | Population Pyknosed Nuclei (%) [4]: 26% | Population Tubulin-Different-Phenotype (%) [4]: 100% | Total Cell Count [4]: 103 | Population Apoptotic (%) [5]: 60% | Population Fragmented Nuclei (%) [5]: 27% | Population Healthy Nuclei (%) [5]: 59% | Population Hoechst High Intensity Objects (%) [5]: 16% | Population Membrane Permeable-Phenotype (%) [5]: 22% | Population Mitochondria Different-Phenotype (%) [5]: 14% | Population Mitotic Cells (%) [5]: 40% | Population Normal (%) [5]: 83% | Population Pyknosed Nuclei (%) [5]: 12% | Population Tubulin-Different-Phenotype (%) [5]: 61% | Total Cell Count [5]: 140 | Population Apoptotic (%) [6]: 55% | Population Fragmented Nuclei (%) [6]: 23% | Population Healthy Nuclei (%) [6]: 67% | Population Hoechst High Intensity Objects (%) [6]: 13% | Population Membrane Permeable-Phenotype (%) [6]: 10% | Population Mitochondria Different-Phenotype (%) [6]: 27% | Population Mitotic Cells (%) [6]: 44% | Population Normal (%) [6]: 86% | Population Pyknosed Nuclei (%) [6]: 8% | Population Tubulin-Different-Phenotype (%) [6]: 14% | Total Cell Count [6]: 74 | Population Apoptotic (%) [7]: 55% | Population Fragmented Nuclei (%) [7]: 33% | Population Healthy Nuclei (%) [7]: 51% | Population Hoechst High Intensity Objects (%) [7]: 28% | Population Membrane Permeable-Phenotype (%) [7]: 10% | Population Mitochondria Different-Phenotype (%) [7]: 37% | Population Mitotic Cells (%) [7]: 45% | Population Normal (%) [7]: 71% | Population Pyknosed Nuclei (%) [7]: 14% | Population Tubulin-Different-Phenotype (%) [7]: 82% | Total Cell Count [7]: 189 | Population Apoptotic (%) [8]: 76% | Population Fragmented Nuclei (%) [8]: 4% | Population Healthy Nuclei (%) [8]: 56% | Population Hoechst High Intensity Objects (%) [8]: 4% | Population Membrane Permeable-Phenotype (%) [8]: 56% | Population Mitochondria Different-Phenotype (%) [8]: 100% | Population Mitotic Cells (%) [8]: 24% | Population Normal (%) [8]: 95% | Population Pyknosed Nuclei (%) [8]: 38% | Population Tubulin-Different-Phenotype (%) [8]: 100% | Total Cell Count [8]: 119 | Population Apoptotic (%) [9]: 88% | Population Fragmented Nuclei (%) [9]: 36% | Population Healthy Nuclei (%) [9]: 55% | Population Hoechst High Intensity Objects (%) [9]: 23% | Population Membrane Permeable-Phenotype (%) [9]: 13% | Population Mitotic Cells (%) [9]: 11% | Population Normal (%) [9]: 76% | Population Pyknosed Nuclei (%) [9]: 8% | Population Tubulin-Different-Phenotype (%) [9]: 42% | Total Cell Count [9]: 140 | Population Apoptotic (%) [10]: 100% | Population Fragmented Nuclei (%) [10]: 53% | Population Healthy Nuclei (%) [10]: 43% | Population Hoechst High Intensity Objects (%) [10]: 44% | Population Membrane Permeable-Phenotype (%) [10]: 22% | Population Mitochondria Different-Phenotype (%) [10]: 6% | Population Mitotic Cells (%) [10]: 0% | Population Normal (%) [10]: 55% | Population Pyknosed Nuclei (%) [10]: 3% | Population Tubulin-Different-Phenotype (%) [10]: 56% | Total Cell Count [10]: 206 | Population Fragmented Nuclei (%) [11]: 40% | Population Healthy Nuclei (%) [11]: 56% | Population Hoechst High Intensity Objects (%) [11]: 31% | Population Membrane Permeable-Phenotype (%) [11]: 7% | Population Mitochondria Different-Phenotype (%) [11]: 21% | Population Normal (%) [11]: 68% | Population Pyknosed Nuclei (%) [11]: 3% | Population Tubulin-Different-Phenotype (%) [11]: 80% | Total Cell Count [11]: 208 | Population Apoptotic (%) [12]: 100% | Population Fragmented Nuclei (%) [12]: 34% | Population Healthy Nuclei (%) [12]: 64% | Population Hoechst High Intensity Objects (%) [12]: 25% | Population Membrane Permeable-Phenotype (%) [12]: 14% | Population Mitochondria Different-Phenotype (%) [12]: 9% | Population Mitotic Cells (%) [12]: 0% | Population Normal (%) [12]: 74% | Population Pyknosed Nuclei (%) [12]: 2% | Population Tubulin-Different-Phenotype (%) [12]: 79% | Total Cell Count [12]: 134

CNC(=O)c1ccc(Nc2ncc(C(F)(F)F)c(NCc3nccnc3N(C)S(C)(=O)=O)n2)cc1 [DEFACTINIB]
Population Apoptotic (%) [1]: 66% and 80% | Population Fragmented Nuclei (%) [1]: 31% and 21% | Population Healthy Nuclei (%) [1]: 51% and 60% | Population Hoechst High Intensity Objects (%) [1]: 12% and 14% | Population Membrane Permeable-Phenotype (%) [1]: 8% and 23% | Population Mitochondria Different-Phenotype (%) [1]: 2% and 4% | Population Mitotic Cells (%) [1]: 33% and 20% | Population Normal (%) [1]: 87% and 85% | Population Pyknosed Nuclei (%) [1]: 17% | Total Cell Count [1]: 217 and 234 | Population Apoptotic (%) [2]: 25% and 42% | Population Fragmented Nuclei (%) [2]: 60% and 57% | Population Healthy Nuclei (%) [2]: 32% and 27% | Population Hoechst High Intensity Objects (%) [2]: 22% and 35% | Population Membrane Permeable-Phenotype (%) [2]: 0% and 7% | Population Mitochondria Different-Phenotype (%) [2]: 15% and 23% | Population Mitotic Cells (%) [2]: 75% and 57% | Population Normal (%) [2]: 77% and 64% | Population Pyknosed Nuclei (%) [2]: 6% and 14% | Population Tubulin-Different-Phenotype (%) [2]: 20% and 38% | Total Cell Count [2]: 79 and 73 | Population Apoptotic (%) [3]: 90% and 80% | Population Fragmented Nuclei (%) [3]: 24% and 29% | Population Healthy Nuclei (%) [3]: 58% | Population Hoechst High Intensity Objects (%) [3]: 8% | Population Membrane Permeable-Phenotype (%) [3]: 21% and 7% | Population Mitochondria Different-Phenotype (%) [3]: 3% | Population Mitotic Cells (%) [3]: 9% and 20% | Population Normal (%) [3]: 91% | Population Pyknosed Nuclei (%) [3]: 17% and 12% | Total Cell Count [3]: 208 and 174 | Population Apoptotic (%) [4]: 42% and 33% | Population Fragmented Nuclei (%) [4]: 42% and 66% | Population Healthy Nuclei (%) [4]: 47% and 25% | Population Hoechst High Intensity Objects (%) [4]: 24% and 47% | Population Membrane Permeable-Phenotype (%) [4]: 12% and 0% | Population Mitochondria Different-Phenotype (%) [4]: 18% and 50% | Population Mitotic Cells (%) [4]: 57% and 66% | Population Normal (%) [4]: 75% and 52% | Population Pyknosed Nuclei (%) [4]: 10% and 7% | Population Tubulin-Different-Phenotype (%) [4]: 54% and 40% | Total Cell Count [4]: 93 and 74 | Population Apoptotic (%) [5]: 66% and 85% | Population Fragmented Nuclei (%) [5]: 23% and 35% | Population Healthy Nuclei (%) [5]: 59% and 48% | Population Hoechst High Intensity Objects (%) [5]: 18% and 11% | Population Mitochondria Different-Phenotype (%) [5]: 3% and 7% | Population Mitotic Cells (%) [5]: 33% and 14% | Population Normal (%) [5]: 81% and 88% | Population Pyknosed Nuclei (%) [5]: 16% and 15% | Total Cell Count [5]: 205 and 241 | Population Fragmented Nuclei (%) [6]: 55% and 61% | Population Healthy Nuclei (%) [6]: 39% and 19% | Population Hoechst High Intensity Objects (%) [6]: 30% and 29% | Population Mitochondria Different-Phenotype (%) [6]: 5% and 0% | Population Mitotic Cells (%) [6]: 100% and 40% | Population Normal (%) [6]: 69% and 70% | Total Cell Count [6]: 62 and 74 | Population Apoptotic (%) [7]: 80% and 73% | Population Fragmented Nuclei (%) [7]: 33% and 25% | Population Healthy Nuclei (%) [7]: 45% and 64% | Population Hoechst High Intensity Objects (%) [7]: 10% and 15% | Population Membrane Permeable-Phenotype (%) [7]: 21% and 10% | Population Mitotic Cells (%) [7]: 20% and 26% | Population Normal (%) [7]: 89% and 84% | Population Pyknosed Nuclei (%) [7]: 21% and 9% | Total Cell Count [7]: 210 and 186 | Population Apoptotic (%) [8]: 75% and 50% | Population Fragmented Nuclei (%) [8]: 49% and 57% | Population Healthy Nuclei (%) [8]: 44% and 37% | Population Hoechst High Intensity Objects (%) [8]: 27% and 35% | Population Membrane Permeable-Phenotype (%) [8]: 14% and 0% | Population Mitochondria Different-Phenotype (%) [8]: 10% and 13% | Population Mitotic Cells (%) [8]: 25% and 50% | Population Normal (%) [8]: 72% and 64% | Population Pyknosed Nuclei (%) [8]: 6% and 5% | Population Tubulin-Different-Phenotype (%) [8]: 46% and 26% | Total Cell Count [8]: 87 and 62
